Screens deposited in PubChem BioAssay by several laboratories.
SENP6 block: blocks the human protease SENP6; AID 2599; inhibition, % at 10 µM; Q9GZR1; actives 1.8% (n = 330,000); Recombinant SENP6 catalytic domain, aminoluciferin luminescence;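 active = inhibition above about 50% at the single tested dose, limit read from the data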;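 also: plate controls were DMSO wells with enzyme for no effect and DMSO wells lacking enzyme for full effect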
SENP8 block-1: inhibitors of human SENP8 protease. Q96LD8. recombinant SENP8, Nedd8 substrate fluorescence. inhibition, % at 20 µM. actives 0.64% (n = 360,000); in the data active = inhibition mostly above about 40%, no sharp cut-off; inactive = mostly below about 27%
Target sequence (Q96LD8 whole entry, looked up): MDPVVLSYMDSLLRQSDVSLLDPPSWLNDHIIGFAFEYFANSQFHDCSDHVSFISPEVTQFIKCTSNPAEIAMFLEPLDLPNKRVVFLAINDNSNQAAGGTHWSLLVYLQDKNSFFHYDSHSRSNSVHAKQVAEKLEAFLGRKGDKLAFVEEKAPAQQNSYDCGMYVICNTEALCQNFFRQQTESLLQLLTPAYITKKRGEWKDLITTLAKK
UCH37 inh: human UCH37 deubiquitinating enzyme inhibition; purified proteasome/UCH37, Ub-AMC cleavage fluorescence; inhibition, % (concentration not given with the values); actives 0.33% (n = 330,000);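 active = mean inhibition over replicate wells above about 20%, limit read from the data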;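 also: 0% = compound-free wells with enzyme and 100% = wells lacking proteasome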
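Material: human UCH37 enzyme supplied as purified proteasome complex / Amount: 0.15 nM proteasome as dispensed / Buffer or medium: pH 7.4 Tris-HCl (50 mM) with ovalbumin, ATP-MgCl2, DTT / Times: preincubation 30 min, reaction 25 min, room temperature / Technique: AMC fluorescence from Ub-AMC cleavage, excitation 355 nm, emission 460 nm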
SENP8 block-2: inhibitors of human SENP8 protease | purified SENP8, Z-RLRGG-aminoluciferin cleavage, luminescence | inhibition, % at 10 µM | actives 1.2% (n = 330,000); in the data active = inhibition above about 50%
SENP7 block: SENP7 protease inhibition; recombinant SENP7, Z-RLRGG-aminoluciferin luminescence, 40 min; AID 434973; actives 1.5% (n = 330,000); inhibition, % at 5 µM; Q9BQF6;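 active = inhibition above about 50% at the single test dose, limit read from the data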;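 also: plate controls were DMSO with enzyme for no effect and no enzyme buffer wells for full effect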
SENP1 inh: SENP1 (human) catalytic domain inhibition. Q9P0U3. recombinant SENP1 catalytic domain, CyPet-SUMO1-YPet FRET cleavage. inhibition, % at 10 µM. actives 0.21% (n = 360,000). AID 624204;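 active = inhibition at least 30% at 10 µM, raw YFP signal under a set limit, fluorescence ratio 0.5 to 1.5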;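 also: 0% = enzyme with DMSO and 100% = no enzyme wells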
Target sequence (Q9P0U3 419-644 limits assumed): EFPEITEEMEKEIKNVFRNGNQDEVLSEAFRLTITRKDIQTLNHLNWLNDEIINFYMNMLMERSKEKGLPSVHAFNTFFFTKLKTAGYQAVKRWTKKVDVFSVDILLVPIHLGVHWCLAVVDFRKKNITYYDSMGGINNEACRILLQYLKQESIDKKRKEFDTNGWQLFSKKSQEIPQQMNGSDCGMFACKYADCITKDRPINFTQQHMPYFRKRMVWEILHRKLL
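Material – human SENP1 catalytic domain · Input – SENP1 enzyme, 20 pM final · Compound dosing – single concentration of 10 µM compound, 0.5% DMSO final · Timing – enzyme reaction for 50 min at room temperature, dark · Measured by – FRET fluorescence in CFP and YFP emission channels · Control set – no-enzyme wells low, DMSO-plus-enzyme wells high control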
SENP8 conf: confirmation of human SENP8 protease inhibitors | shares compounds with SENP7 block | Recombinant SENP8, Z-RLRGG-aminoluciferin luminescence, 60 min | inhibition, % at 12.5 µM | actives 40% (n = 6,200);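 active = mean inhibition across replicates above about 50%, limit read from the data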
SENP6 confirm: human SENP6 inhibition, confirmed. shares compounds with SENP7 block. actives 58% (n = 6,200). AID 488915. inhibition, % at 12.5 µM. recombinant SENP6, Z-RLRGG-aminoluciferin luminescence
SENP7 confirm: confirmation of human SENP7 protease inhibitors; shares compounds with SENP7 block; recombinant SENP7, Z-RLRGG-aminoluciferin luminescence, 40 min; inhibition, % at 12.5 µM; actives 69% (n = 6,200); AID 488917
Casp3 SENP sel: selectivity test for SENP inhibitors: human caspase-3 inhibition. purified caspase-3, Z-DEVD-aminoluciferin luminescence, 60 min. actives 60% (n = 6,200). shares compounds with SENP7 block. AID 488918. inhibition, % at 12.5 µM;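 active = mean inhibition above about 50%, limit read from the data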;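 also: plate controls were enzyme with DMSO for no effect and wells without caspase-3 for full effect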
Target sequence (P42574 28-227 limits assumed): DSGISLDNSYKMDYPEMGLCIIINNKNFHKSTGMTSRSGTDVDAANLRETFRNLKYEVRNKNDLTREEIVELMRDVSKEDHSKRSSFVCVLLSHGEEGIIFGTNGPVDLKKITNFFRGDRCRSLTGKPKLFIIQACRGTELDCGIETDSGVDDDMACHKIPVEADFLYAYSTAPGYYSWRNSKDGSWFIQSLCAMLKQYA
SENP luc ctr: interferes with luciferase luminescence in SENP counter-screen; shares compounds with SENP7 block; Pre-incubated SENP8/Z-RLRGG-aminoluciferin, luciferase luminescence interference; inhibition, % at 12.5 µM; actives 39% (n = 6,200);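 active = mean inhibition above about 50% when retested at one dose, limit read from the data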;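 also: plate controls were DMSO wells with completed reaction for no effect and substrate without enzyme for full effect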
Active calls of the source: *. An excerpt weighted towards active compounds, which were near 2.6% of everything screened.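 The calls were made as follows, unless noted: active = mean inhibition above about 50% in the one-dose retest (limit read from the data); inactive = the rest.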

For COc1ccc2cc3cc(C(=O)N4CCCC(C)C4)oc3nc2c1 (centres undefined) the results were SENP6 block 79.6*, SENP8 block-1 -393.4, UCH37 inh -76.3, SENP8 block-2 59.4*, SENP7 block 83.0*, SENP1 inh 1.3, SENP8 conf 22.3, SENP6 confirm 16.5, SENP7 confirm 19.5, Casp3 SENP sel 27.8 and SENP luc ctr 2.5.
N#CC(=NNc1cccc([N+](=O)[O-])c1)C(=O)c1ccc(Br)cc1 was read as UCH37 inh 10.4.
`O=c1[nH]c2ccccc2c2ccccc12` gave SENP6 block -18.8, SENP8 block-1 -29.2, UCH37 inh 2.0, SENP8 block-2 -7.9, SENP7 block 6.1 and SENP1 inh -1.4.
For O=C(Nc1ncccc1O)c1cc2ccccc2o1 the results were SENP6 block 67.4*, SENP8 block-1 -31.1, UCH37 inh 3.5, SENP8 block-2 30.6, SENP7 block 67.9*, SENP1 inh -20.3, SENP8 conf 63.4*, SENP6 confirm 62.8*, SENP7 confirm 84.8*, Casp3 SENP sel 86.9* and SENP luc ctr 67.9*.
For COc1ccc2[nH]cc(/C=C/C(=O)c3ccccc3)c2c1 the results were SENP6 block 57.6*, SENP8 block-1 -291.4, UCH37 inh -4.8, SENP8 block-2 38.5, SENP7 block 49.3, SENP1 inh -31.7, SENP8 conf 75.3*, SENP6 confirm 71.1*, SENP7 confirm 84.9*, Casp3 SENP sel 24.8 and SENP luc ctr 84.6*.
`O=C(NCc1ccccc1)C(=O)NCC(c1ccco1)N1CCOCC1` (centres undefined) gave SENP6 block 14.8, SENP8 block-1 16.0, UCH37 inh 6.5, SENP8 block-2 7.0, SENP7 block 0.5 and SENP1 inh 0.0.
Cc1cc(C=Nn2cnnc2)c(C)n1-c1ccc(OCc2ccc(Cl)cc2Cl)cc1 was read as UCH37 inh 0.8.
Screening CC(C)[C@H]1C(=O)Nc2ccccc2N1C(=O)N[C@@H](Cc1ccccc1)C(=O)N[C@H](Cc1ccccc1)C(=O)O returned SENP6 block -13.8, SENP8 block-1 28.6, UCH37 inh -0.1, SENP8 block-2 -2.4, SENP7 block 3.0 and SENP1 inh 1.0.
O=C(c1ccc(S(=O)(=O)N2CCCC2)cc1)N(c1ccccc1)C1C=CS(=O)(=O)C1 (centres undefined) was read as SENP6 block 62.7*, SENP8 block-1 2.9, UCH37 inh 1.6, SENP8 block-2 -0.4, SENP7 block 2.4, SENP1 inh -1.2, SENP8 conf 6.3, SENP6 confirm 6.4, SENP7 confirm 5.2, Casp3 SENP sel 0.4 and SENP luc ctr 1.5.
Screening CC(=NNC(=O)c1ccc(Br)cc1)c1ccccc1 returned UCH37 inh -1.7.
For CC(=O)NC(=NOCc1ccc(Br)cc1)c1nonc1NC(C)=O the results were UCH37 inh 2.3.
`O=c1c2c3c(sc2nc2n1CCCCC2)CCCCC3` gave SENP6 block 25.6, SENP8 block-1 5.5, UCH37 inh 0.1, SENP8 block-2 16.2, SENP7 block -2.9 and SENP1 inh -0.5.
Screening Fc1cccc2sc(Nc3nnc(-c4ccccc4)o3)nc12 returned SENP6 block 85.1*, SENP8 block-1 -314.6, UCH37 inh -83.6, SENP8 block-2 63.0*, SENP7 block 45.4, SENP1 inh -35.5, SENP8 conf 8.1, SENP6 confirm 7.4, SENP7 confirm 1.4, Casp3 SENP sel 60.3* and SENP luc ctr 2.7.
For O=[N+]([O-])c1ccc2nc(-c3ccccc3)[nH]c2c1 the results were SENP6 block 81.6*, SENP8 block-1 15.5, UCH37 inh 9.1, SENP8 block-2 78.9*, SENP7 block 84.7*, SENP1 inh 2.3, SENP8 conf 5.7, SENP6 confirm 80.7*, SENP7 confirm 95.1*, Casp3 SENP sel 82.6* and SENP luc ctr 82.3*.
CCCc1c(C(=O)NN=Cc2ccco2)nnn1-c1nonc1N was read as UCH37 inh -4.8.
For COc1ccc(-n2ncc3c(N4CCCCC4)ncnc32)cc1 the results were SENP6 block 95.8*, SENP8 block-1 -351.3, UCH37 inh 2.2, SENP8 block-2 93.2*, SENP7 block 98.0*, SENP1 inh -4.9, SENP8 conf 94.6*, SENP6 confirm 97.5*, SENP7 confirm 102.7*, Casp3 SENP sel 96.4* and SENP luc ctr 95.2*.
Screening O=C(COc1ccc2c3c(c(=O)oc2c1)CCC3)Nc1ccccn1 returned SENP6 block 0.6, SENP8 block-1 -242.3, UCH37 inh -6.8, SENP8 block-2 38.2, SENP7 block 89.4*, SENP1 inh 5.0, SENP8 conf 31.1, SENP6 confirm 28.3, SENP7 confirm 13.5, Casp3 SENP sel 66.3* and SENP luc ctr 19.3.
Screening Cc1ccnc2nc(C(=O)Nc3ccc4c(c3)OCO4)nn12 returned SENP6 block 67.0*, SENP8 block-1 22.7, UCH37 inh 5.7, SENP8 block-2 57.3*, SENP7 block -2.4, SENP1 inh 0.2, SENP8 conf 35.7, SENP6 confirm 63.4*, SENP7 confirm 53.3*, Casp3 SENP sel 90.5* and SENP luc ctr 29.6.
`COc1cccc2cc(C(=O)c3ccccc3)oc12` gave SENP6 block 72.9*, SENP8 block-1 6.3, UCH37 inh 4.5, SENP8 block-2 60.6*, SENP7 block 62.0*, SENP1 inh 1.1, SENP8 conf -8.0, SENP6 confirm 59.5*, SENP7 confirm 84.3*, Casp3 SENP sel 60.7* and SENP luc ctr 64.0*.
